Data as given in ChEMBL document CHEMBL5230174, “Synthesis and properties of the kojic acid dimer and its potential for the treatment of Alzheimer's disease” (RSC Med Chem, 2023).
Activity calls are given as the source filed them. The rule behind the calls is not given here.

What was measured:
[1] = Antioxidant activity assessed as DPPH radical scavenging activity at 100 uM incubated for 30 mins under dark condition by UV-Vis spectrophotometry; type: functional
Method in brief: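 Compound dilutions made in DMSO. 100 μM DPPH in ethanol mixed 9:1 with sample, shaken 30 min in dark at room temperature; absorbance read at 517 nm on plate reader. Scavenging rate calculated from absorbance; triplicate wells, three parallel measurements, three independent experiments.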

[2] = Antioxidant activity assessed as ABTS radical scavenging activity at 100 uM incubated for 6 mins under dark condition by UV-Vis spectrophotometry; type: functional
Method in brief: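 Compound dilutions made in DMSO. ABTS (7 mM in water) reacted with 4.96 mM potassium persulfate, 16 h dark at room temperature; working solution adjusted to A734 0.70 ± 0.02. Working solution mixed with sample 9:1, shaken 6 min at room temperature in dark; A734 read on plate reader. Scavenging rate from absorbance; triplicate wells, three independent experiments.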

[3] = Antioxidant activity assessed as DPPH radical scavenging activity at 100 uM incubated for 30 mins under dark condition by UV-Vis spectrophotometry relative to kojic acid; type: functional
Method in brief: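 Samples serially diluted in DMSO, tested at 400–6.25 μM. Mixed with 100 μM DPPH in ethanol at 9:1 reagent:sample and shaken 30 min in the dark at room temperature. Absorbance read at 517 nm. Scavenging rate (%) is the mean of three independent experiments, each run in triplicate wells.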

[4] = Antioxidant activity assessed as ABTS radical scavenging activity at 100 uM incubated for 6 mins under dark condition by UV-Vis spectrophotometry relative to kojic acid; type: functional
Method in brief: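 Samples serially diluted in DMSO, tested at 400–6.25 μM. ABTS (7 mM, water) reacted with 4.96 mM potassium persulfate for 16 h in the dark at room temperature, then diluted to A734 of 0.70 ± 0.02. Working solution mixed 9:1 with sample and shaken 6 min in the dark at room temperature. Absorbance read at 734 nm; scavenging rate (%) is the mean of three independent experiments.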

[5] = Antioxidant activity assessed as ABTS radical scavenging activity at 50 uM incubated for 6 mins under dark condition by UV-Vis spectrophotometry; type: functional
Method in brief: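 ABTS radical cation is generated from 7 mM ABTS and 4.96 mM potassium persulfate, kept dark at room temperature for 16 h, and diluted to A734 0.70 ± 0.02. Samples are serially diluted in DMSO and mixed with working solution, then shaken 6 min at room temperature in the dark before reading A734. Scavenging rate (%) comes from triplicate wells; VC and KA are controls.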

[6] = Cytotoxicity against mouse BV-2 cells assessed as reduction in cell viability incubated for 24 hrs by MTT assay; type: toxicity, cell-based
Method in brief: (§1)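 Cells grown with 10% FBS plus penicillin/streptomycin at 37 °C, 5% CO2 (SH-SY5Y in DMEM/F12; BV-2, HT-22, H9c2 in DMEM; L02 in RPMI 1640). Seeded 1 × 10^4 per well, 24 h, then compound in medium 24 h. MTT (5 mg/mL stock) added 4 h at 37 °C; formazan dissolved in DMSO, A490 read.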

[7] = Cytotoxicity against human SH-SY5Y cells assessed as reduction in cell viability incubated for 24 hrs by MTT assay; type: toxicity, cell-based; method in brief: as §1
[8] = Cytotoxicity against mouse HT-22 cells assessed as reduction in cell viability incubated for 24 hrs by MTT assay; type: toxicity, cell-based; method in brief: as §1
[9] = Cytotoxicity against rat H9c2 cells assessed as reduction in cell viability incubated for 24 hrs by MTT assay; type: toxicity, cell-based; method in brief: as §1
[10] = Cytotoxicity against human L02 cells assessed as reduction in cell viability incubated for 24 hrs by MTT assay; type: toxicity, cell-based; method in brief: as §1
[11] = molecular target: Amyloid-beta precursor protein (Homo sapiens) (UniProt P05067); test: Inhibition of HFIP-pretreated human amyloid beta (1 to 42) aggregation at 50 uM incubated for 24 hrs under dark condition by Thioflavin T dye based fluorometric analysis
Chain of Amyloid-beta precursor protein (Homo sapiens) (P05067 whole entry): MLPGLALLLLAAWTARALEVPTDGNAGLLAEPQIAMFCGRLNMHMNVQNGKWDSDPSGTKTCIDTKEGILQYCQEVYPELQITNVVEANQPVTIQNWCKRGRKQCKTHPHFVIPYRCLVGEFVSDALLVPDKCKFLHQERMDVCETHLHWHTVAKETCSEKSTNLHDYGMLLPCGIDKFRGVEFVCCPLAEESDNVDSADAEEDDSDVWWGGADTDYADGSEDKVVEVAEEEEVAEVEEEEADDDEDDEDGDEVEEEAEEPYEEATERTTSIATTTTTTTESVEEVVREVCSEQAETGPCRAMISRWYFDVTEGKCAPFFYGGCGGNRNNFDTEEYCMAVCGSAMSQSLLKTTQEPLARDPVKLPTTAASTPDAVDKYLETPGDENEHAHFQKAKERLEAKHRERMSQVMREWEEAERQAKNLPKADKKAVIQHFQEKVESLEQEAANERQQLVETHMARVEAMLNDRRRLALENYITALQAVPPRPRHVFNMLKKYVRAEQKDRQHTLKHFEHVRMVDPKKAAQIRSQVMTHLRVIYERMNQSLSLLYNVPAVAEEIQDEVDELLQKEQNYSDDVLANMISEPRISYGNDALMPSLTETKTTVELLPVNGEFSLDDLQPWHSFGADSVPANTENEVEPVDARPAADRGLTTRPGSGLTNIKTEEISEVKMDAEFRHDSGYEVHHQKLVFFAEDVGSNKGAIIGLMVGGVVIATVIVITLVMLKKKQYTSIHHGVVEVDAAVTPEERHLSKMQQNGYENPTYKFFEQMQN
Method in brief: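 HFIP-pretreated human Aβ1–42 dissolved at 1000 μM in 1% NH4OH, sonicated 1 h cold, stored −20 °C, diluted in PBS pH 7.4. Aβ (25 μM final) incubated with compound (50 μM final) or PBS 24 h at 37 °C in dark. Aliquot mixed with 5 μM ThT in Gly-NaOH pH 8.5, shaken 5 min; fluorescence ex 450/em 490 nm. Inhibition = 1 − Fs/F0, background ThT subtracted; three independent experiments.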

[12] = test system: SH-SY5Y; test: Neuroprotective activity against H2O2-induced oxidative damage in human SH-SY5Y cells assessed as increase in cell viability at 500 uM pretreated for 24 hrs followed by H2O2 challenge for 2 hrs by MTT assay; type: functional, cell-based; conditions: time 26.0 hrs
Method in brief: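 SH-SY5Y cells are seeded at 1 × 10^4/well in DMEM/F12 with 10% FBS and grown 24 h. They are pretreated with compound for 24 h, then given 200 μM H2O2 for 2 h. MTT (5 mg/mL stock) is added for 4 h, formazan dissolved in DMSO, and A490 read. Viability is given as % of untreated control, mean ± SEM (n = 3).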

[13] = test system: H9c2; test: Neuroprotective activity against H2O2-induced oxidative damage in rat H9c2 cells assessed as increase in cell viability at 125 to 500 uM pretreated for 24 hrs followed by H2O2 challenge for 2 hrs by MTT assay; type: functional, cell-based; conditions: dose 125-500 µM, time 26.0 hrs
[14] = test system: BV-2; test: Antioxidant activity in mouse BV-2 cells assessed as reduction in H2O2-induced intracellular ROS accumulation at 125 to 500 uM pretreated for 24 hrs followed by H2O2 challenge for 12 hrs by DCFH-DA staining based inverted fluorescence microscopy; type: functional, cell-based; conditions: dose 125-500 µM, time 36.0 hrs
Method in brief: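 BV-2 cells (2 × 10^5/well) are pretreated with compound for 24 h, then given 1000 μM H2O2 for 12 h. They are loaded with 10 μM DCFH-DA in serum-free medium for 30 min at 37 °C and washed three times with PBS.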

[15] = test system: H9c2; test: Antioxidant activity in rat H9c2 cells assessed as reduction in H2O2-induced intracellular ROS accumulation at 125 to 500 uM pretreated for 24 hrs followed by H2O2 challenge for 4 hrs by DCFH-DA staining based inverted fluorescence microscopy; type: functional, cell-based; conditions: dose 125-500 µM, time 28.0 hrs
[16] = test system: BV-2; test: Antioxidant activity in mouse BV-2 cells assessed as reduction in H2O2-induced intracellular ROS accumulation by measuring intracellular ROS level at 500 uM pretreated for 24 hrs followed by H2O2 challenge for 12 hrs by DCFH-DA staining based flow cytometry (reference value: 40.7%); type: functional; design: scale not given: the % may be the effect or the level left; conditions: time 36 hrs
[17] = test system: BV-2; test: Antioxidant activity in mouse BV-2 cells assessed as reduction in H2O2-induced intracellular ROS accumulation by measuring intracellular ROS level at 250 uM pretreated for 24 hrs followed by H2O2 challenge for 12 hrs by DCFH-DA staining based flow cytometry (reference value: 40.7%); type: functional; design: scale not given: the % may be the effect or the level left; conditions: time 36 hrs
[18] = test system: BV-2; test: Antioxidant activity in mouse BV-2 cells assessed as reduction in H2O2-induced intracellular ROS accumulation by measuring intracellular ROS level at 125 uM pretreated for 24 hrs followed by H2O2 challenge for 12 hrs by DCFH-DA staining based flow cytometry (reference value: 40.7%); type: functional; design: scale not given: the % may be the effect or the level left; conditions: time 36 hrs
[19] = Induction of intracellular ROS accumulation in mouse BV-2 cells at 500 uM treated for 24 hrs by DCFH-DA staining based flow cytometry (reference value: 7.15%); type: toxicity, cell-based; conditions: bv-2, 24 h
[20] = test system: H9c2; test: Antioxidant activity in rat H9c2 cells assessed as reduction in H2O2-induced intracellular ROS accumulation at 125 to 500 uM pretreated for 24 hrs followed by H2O2 challenge for 4 hrs by DCFH-DA staining based flow cytometry; type: functional, cell-based; conditions: dose 125-500 µM, time 28.0 hrs
[21] = test system: BV-2; test: Antioxidant activity in mouse BV-2 cells assessed as reduction in H2O2-induced ROS burst by measuring increase in SOD activity at 125 to 500 uM treated with compound prior to H2O2 challenge; type: functional, cell-based; conditions: dose 125-500 µM
[22] = Metal chelating activity assessed as compound-Fe3+ complex formation by measuring optical responses at 100 uM in presence of FeCl3 by UV-Vis spectroscopy
Method in brief: (§2)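 Compound held at 100 μM in HEPES buffer (pH 7.4). The metal salt (CuSO4, ZnCl2, FeCl2, FeCl3·7H2O, AlCl3, Mn(CH3COO)2, MgSO4, NaCl, KCl or CaCl2) was added at one equivalent, and the UV-vis absorption spectrum was recorded from 200 to 800 nm.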

[23] = test system: H9c2; test: Antioxidant activity in rat H9c2 cells assessed as reduction in H2O2-induced ROS burst by measuring increase in SOD activity at 125 to 500 uM treated with compound prior to H2O2 challenge; type: functional, cell-based; conditions: dose 125-500 µM
[24] = Metal chelating activity assessed as compound-Cu2+ complex formation by measuring optical responses at 100 uM in presence of CuSO4 by UV-Vis spectroscopy; method in brief: as §2
[25] = Metal chelating activity assessed as compound-Zn2+ complex formation by measuring optical responses at 100 uM in presence of ZnCl2 by UV-Vis spectroscopy; method in brief: as §2
[26] = Metal chelating activity assessed as compound-Fe2+ complex formation by measuring optical responses at 100 uM in presence of FeCl2 by UV-Vis spectroscopy; method in brief: as §2
[27] = Metal chelating activity assessed as compound-Al3+ complex formation by measuring optical responses at 100 uM in presence of AlCl3 by UV-Vis spectroscopy; method in brief: as §2
[28] = Metal chelating activity assessed as compound-Na+ complex formation by measuring optical responses at 100 uM in presence of NaCl by UV-Vis spectroscopy; method in brief: as §2
[29] = Metal chelating activity assessed as compound-K+ complex formation by measuring optical responses at 100 uM in presence of KCl by UV-Vis spectroscopy; method in brief: as §2
[30] = Metal chelating activity assessed as compound-Mg2+ complex formation by measuring optical responses at 100 uM in presence of MgSO4 by UV-Vis spectroscopy; method in brief: as §2
[31] = Metal chelating activity assessed as compound-Ca2+ complex formation by measuring optical responses at 100 uM in presence of CaCl2 by UV-Vis spectroscopy; method in brief: as §2
[32] = Metal chelating activity assessed as compound-Mn2+ complex formation by measuring optical responses at 100 uM in presence of Mn(CH3COO)2 by UV-Vis spectroscopy; method in brief: as §2
[33] = Metal chelating activity assessed as compound-Cu2+ complex formation by measuring increase in absorption band intensity at 475 nm at 100 uM in presence of CuSO4 by UV-Vis spectroscopy
Method in brief: (§3)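 Compound held at 100 μM in HEPES buffer (pH 7.4) and titrated with Cu2+ at 12.5–200 μM (nine levels). UV-vis spectra were followed at 370 and 475 nm. Stoichiometry was taken from a plot of absorbance at 475 nm against the Cu2+:compound ratio.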

[34] = Metal chelating activity assessed as compound-Cu2+ complex formation by measuring decrease in absorption band intensity at 370 nm at 100 uM in presence of CuSO4 by UV-Vis spectroscopy; method in brief: as §3
[35] = Metal chelating activity assessed as compound-Cu2+ complex formation at stoichiometric ratio of 1:1 at 100 uM in presence of CuSO4 by UV-Vis spectroscopy; method in brief: as §3
[36] = Metal chelating activity assessed as compound-Fe2+ complex formation at stoichiometric ratio of 1:1 at 100 uM in presence of FeCl2 by UV-Vis spectroscopy

O=c1cc(CO)oc(-c2oc(CO)cc(=O)c2O)c1O
Activity [1]: 50.3%
Activity [2]: 79.4%
fold change (FC) [3]: 2
fold change (FC) [4]: 2
Activity [5]: 56%
IC50 at 24 h [6]: > 500 µM
IC50 at 24 h [7]: > 500 µM
IC50 at 24 h [8]: > 500 µM
IC50 at 24 h [9]: > 500 µM
IC50 at 24 h [10]: > 500 µM
inhibition [11]: 17%
Activity [12]: Active
Activity [13]: Active
Activity [14]: Active
Activity [15]: Active
Activity [16]: 21.6%
Activity [17]: 24.8%
Activity [18]: 29.4%
Activity [19]: 14%
Activity [20]: Active
Activity [21]: Dose-Dependent Effect
Activity [22]: Active
Activity [23]: Active
Activity [24]: Active
Activity [25]: Active
Activity [26]: Active
Activity [27]: Active
Activity [28]: inactive
Activity [29]: inactive
Activity [30]: inactive
Activity [31]: inactive
Activity [32]: inactive
Activity [33]: Active
Activity [34]: Active
Activity [35]: Active
Activity [36]: Active

O=C1O[C@H]([C@@H](O)CO)C(O)=C1O
Activity [5]: 39.7%

O=c1cc(CO)occ1O [KOJIC ACID]
Activity [1]: 17.8%
Activity [2]: 46.8%
IC50 at 24 h [6]: > 500 µM
IC50 at 24 h [7]: > 500 µM
IC50 at 24 h [8]: > 500 µM
IC50 at 24 h [9]: > 500 µM
IC50 at 24 h [10]: > 500 µM
inhibition [11]: 14.6%
